From ChEMBL document CHEMBL2150968, “Development of a bifunctional chelating agent containing isothiocyanate residue for one step F-18 labeling of peptides and application for RGD labeling” (Bioorg Med Chem, 2012)

Legend:
Pancreas [1] = assay: Drug uptake in pancreas of BALB/c nude mouse xenografted with human U87MG cells over expressing […] integrin at 0.148 MBq/0.1 mL after 60 mins by gamma counting in presence of 3 mg/kg c(RGDyk); assay type: ADME, organism-based, U-87MG ATCC; design: dose 3 mg/kg; conditions: in vivo, 1 h
Summary of the method: (§1)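 Male BALB/c nude mice received 2 × 10^5 U87MG human glioma cells s.c. in the right shoulder, 11 days before tracer. Tracer was given by tail vein; blocking groups were co-injected with cold c(RGDyK) 3 mg/kg. Mice were killed at 60 min; organs and blood were weighed and gamma counted, and %ID/g was calculated. n = 8; Student's t-test.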

Blood [2] = assay: Drug uptake in blood of BALB/c nude mouse xenografted with human U87MG cells overexpressing […] integrin at 0.148 MBq/0.1 mL after 60 mins by gamma counting in presence of 3 mg/kg c(RGDyk); assay type: ADME, organism-based, U-87MG ATCC; design: dose 3 mg/kg; conditions: in vivo, 1 h; summary of the method: as §1
Muscle tissue [3] = assay: Drug uptake in muscle of BALB/c nude mouse xenografted with human U87MG cells over expressing […] integrin at 0.148 MBq/0.1 mL after 60 mins by gamma counting in presence of 3 mg/kg c(RGDyk); assay type: ADME, organism-based, U-87MG ATCC; design: dose 3 mg/kg; conditions: in vivo, 1 h; summary of the method: as §1
Lung [4] = assay: Drug uptake in lung of BALB/c nude mouse xenografted with human U87MG cells over expressing […] integrin at 0.148 MBq/0.1 mL after 60 mins by gamma counting in presence of 3 mg/kg c(RGDyk); assay type: ADME, organism-based, U-87MG ATCC; design: dose 3 mg/kg; conditions: in vivo, 1 h; summary of the method: as §1
Liver [5] = assay: Drug uptake in liver of BALB/c nude mouse xenografted with human U87MG cells over expressing […] integrin at 0.148 MBq/0.1 mL after 60 mins by gamma counting in presence of 3 mg/kg c(RGDyk); assay type: ADME, organism-based, U-87MG ATCC; design: dose 3 mg/kg; conditions: in vivo, 1 h; summary of the method: as §1
Spleen [6] = assay: Drug uptake in spleen of BALB/c nude mouse xenografted with human U87MG cells over expressing […] integrin at 0.148 MBq/0.1 mL after 60 mins by gamma counting in presence of 3 mg/kg c(RGDyk); assay type: ADME, organism-based, U-87MG ATCC; design: dose 3 mg/kg; conditions: in vivo, 1 h; summary of the method: as §1
Stomach [7] = assay: Drug uptake in stomach of BALB/c nude mouse xenografted with human U87MG cells over expressing […] integrin at 0.148 MBq/0.1 mL after 60 mins by gamma counting in presence of 3 mg/kg c(RGDyk); assay type: ADME, organism-based, U-87MG ATCC; design: dose 3 mg/kg; conditions: in vivo, 1 h; summary of the method: as §1
Intestine [8] = assay: Drug uptake in intestine of BALB/c nude mouse xenografted with human U87MG cells over expressing […] integrin at 0.148 MBq/0.1 mL after 60 mins by gamma counting in presence of 3 mg/kg c(RGDyk); assay type: ADME, organism-based, U-87MG ATCC; design: dose 3 mg/kg; conditions: in vivo, 1 h; summary of the method: as §1
Kidney [9] = assay: Drug uptake in kidney of BALB/c nude mouse xenografted with human U87MG cells over expressing […] integrin at 0.148 MBq/0.1 mL after 60 mins by gamma counting in presence of 3 mg/kg c(RGDyk); assay type: ADME, organism-based, U-87MG ATCC; design: dose 3 mg/kg; conditions: in vivo, 1 h; summary of the method: as §1
Bone [10] = assay: Drug uptake in bone of BALB/c nude mouse xenografted with human U87MG cells over expressing […] integrin at 0.148 MBq/0.1 mL after 60 mins by gamma counting in presence of 3 mg/kg c(RGDyk); assay type: ADME, organism-based, Bone element, U-87MG ATCC; design: dose 3 mg/kg; conditions: in vivo, 1 h; summary of the method: as §1
[11] = Drug uptake in human U87MG cells over expressing […] integrin xenografted in BALB/c nude mouse tumor at 11.1 MBq/0.1 mL, iv after 2 hrs by PET/CT imaging; assay type: ADME, organism-based, Neoplasm, U-87MG ATCC; conditions: in vivo
Summary of the method: (§2)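 Glioma-xenografted BALB/c nude mice were injected by tail vein; inhibition groups were co-injected with cold c(RGDyK) 3 mg/kg. Under 2% isoflurane, dynamic small-animal PET/CT was acquired at 1 and 2 h, with decay-corrected images. SUV = tissue activity concentration (MBq/mL) / (injected dose (MBq) / body weight (g)). Normal tissue reference was the left shoulder.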

Urinary bladder = assay: Drug uptake in bladder of BALB/c nude mouse xenografted with human U87MG cells over expressing […] integrin at 11.1 MBq/0.1 mL, iv after 1 to 2 hrs by PET/CT imaging; assay type: ADME, organism-based, U-87MG ATCC; conditions: in vivo; summary of the method: as §2
[12] = Chemical stability of the compound after 4 hrs by ITLC-SG analysis; assay type: physicochemical
Summary of the method: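 After Al18F labeling (pH 4 sodium acetate buffer, 110 °C, 10 min), stability of the labeled conjugate was followed in the labeling medium at room temperature for 240 min. Decomposition was checked by ITLC-SG; unbound [18F]AlF stays at the origin, the labeled peptide runs to the solvent front.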

[13] = Stability of the compound in human serum for 4 hrs by ITLC-SG analysis; assay type: ADME, cell-free
Summary of the method: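 Labeled conjugate was incubated in human serum at 37 °C for 240 min. Decomposition was checked by ITLC-SG; unbound [18F]AlF stays at the origin, the labeled peptide runs to the solvent front.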

[14] = Drug uptake in human U87MG cells over expressing […] integrin xenografted BALB/c nude mouse tumor at 0.148 MBq/0.1 mL, iv after 60 mins by gamma counting; assay type: ADME, organism-based, Neoplasm, U-87MG ATCC; conditions: in vivo, 1 h; summary of the method: as §1
Blood [15] = assay: Drug uptake in blood of BALB/c nude mouse xenografted with human U87MG cells over expressing […] integrin at 0.148 MBq/0.1 mL, iv after 60 mins by gamma counting; assay type: ADME, organism-based, U-87MG ATCC; conditions: in vivo, 1 h; summary of the method: as §1
Muscle tissue [16] = assay: Drug uptake in muscle of BALB/c nude mouse xenografted with human U87MG cells over expressing […] integrin at 0.148 MBq/0.1 mL, iv after 60 mins by gamma counting; assay type: ADME, organism-based, U-87MG ATCC; conditions: in vivo, 1 h; summary of the method: as §1
Pancreas [17] = assay: Drug uptake in pancreas of BALB/c nude mouse xenografted with human U87MG cells over expressing […] integrin at 0.148 MBq/0.1 mL, iv after 60 mins by gamma counting; assay type: ADME, organism-based, U-87MG ATCC; conditions: in vivo, 1 h; summary of the method: as §1
Heart [18] = assay: Drug uptake in heart of BALB/c nude mouse xenografted with human U87MG cells over expressing […] integrin at 0.148 MBq/0.1 mL, iv after 60 mins by gamma counting; assay type: ADME, organism-based, U-87MG ATCC; conditions: in vivo, 1 h; summary of the method: as §1
Lung [19] = assay: Drug uptake in lung of BALB/c nude mouse xenografted with human U87MG cells over expressing […] integrin at 0.148 MBq/0.1 mL, iv after 60 mins by gamma counting; assay type: ADME, organism-based, U-87MG ATCC; conditions: in vivo, 1 h; summary of the method: as §1
Liver [20] = assay: Drug uptake in liver of BALB/c nude mouse xenografted with human U87MG cells over expressing […] integrin at 0.148 MBq/0.1 mL, iv after 60 mins by gamma counting; assay type: ADME, organism-based, U-87MG ATCC; conditions: in vivo, 1 h; summary of the method: as §1
Spleen [21] = assay: Drug uptake in spleen of BALB/c nude mouse xenografted with human U87MG cells over expressing […] integrin at 0.148 MBq/0.1 mL, iv after 60 mins by gamma counting; assay type: ADME, organism-based, U-87MG ATCC; conditions: in vivo, 1 h; summary of the method: as §1
Stomach [22] = assay: Drug uptake in stomach of BALB/c nude mouse xenografted with human U87MG cells over expressing […] integrin at 0.148 MBq/0.1 mL, iv after 60 mins by gamma counting; assay type: ADME, organism-based, U-87MG ATCC; conditions: in vivo, 1 h; summary of the method: as §1
Intestine [23] = assay: Drug uptake in intestine of BALB/c nude mouse xenografted with human U87MG cells over expressing […] integrin at 0.148 MBq/0.1 mL, iv after 60 mins by gamma counting; assay type: ADME, organism-based, U-87MG ATCC; conditions: in vivo, 1 h; summary of the method: as §1
Kidney [24] = assay: Drug uptake in kidney of BALB/c nude mouse xenografted with human U87MG cells over expressing […] integrin at 0.148 MBq/0.1 mL, iv after 60 mins by gamma counting; assay type: ADME, organism-based, U-87MG ATCC; conditions: in vivo, 1 h; summary of the method: as §1
Bone [25] = assay: Drug uptake in bone of BALB/c nude mouse xenografted with human U87MG cells over expressing […] integrin at 0.148 MBq/0.1 mL, iv after 60 mins by gamma counting; assay type: ADME, organism-based, Bone element, U-87MG ATCC; conditions: in vivo, 1 h; summary of the method: as §1
[26] = Drug uptake in human U87MG cells over expressing […] integrin xenografted in BALB/c nude mouse tumor at 0.148 MBq/0.1 mL after 1 hr by gamma counting in presence of 3 mg/kg c(RGDyk); assay type: ADME, organism-based, Neoplasm, U-87MG ATCC; design: dose 3 mg/kg; conditions: in vivo; summary of the method: as §1
[27] = Drug uptake in human U87MG cells over expressing […] integrin xenografted in BALB/c nude mouse tumor at 11.1 MBq/0.1 mL, iv after 1 hr by PET/CT imaging; assay type: ADME, organism-based, Neoplasm, U-87MG ATCC; conditions: in vivo; summary of the method: as §2
[28] = Drug uptake in human U87MG cells overexpressing […] integrin xenografted in BALB/c nude mouse tumor at 11.1 MBq/0.1 mL after 1 hr by PET/CT imaging in presence of 3 mg/kg c(RGDyk); assay type: ADME, organism-based, Neoplasm, U-87MG ATCC; design: dose 3 mg/kg; conditions: in vivo; summary of the method: as §2
Heart [29] = assay: Drug uptake in heart of BALB/c nude mouse xenografted with human U87MG cells over expressing […] integrin at 0.148 MBq/0.1 mL after 60 mins by gamma counting in presence of 3 mg/kg c(RGDyk); assay type: ADME, organism-based, U-87MG ATCC; design: dose 3 mg/kg; conditions: in vivo, 1 h; summary of the method: as §1
[30] = Drug uptake in human U87MG cells overexpressing alphavbeta3 integrin xenografted in BALB/c nude mouse tumor at 11.1 MBq/0.1 mL after 2 hrs by PET/CT imaging in presence of 3 mg/kg c(RGDyk); conditions: in vivo

N=C(N)NCCC[C@@H]1NC(=O)[C@H](CCCCNC(=S)Nc2ccc(CN3CCN4CCN(CC3)CC(=O)[O][Al]([18F])[O]C(=O)C4)cc2)NC(=O)[C@@H](Cc2ccc(O)cc2)NC(=O)[C@H](CC(=O)O)NC(=O)CNC1=O
Drug uptake (Pancreas [1]): Not Active
Drug uptake (Blood [2]): Not Active
Drug uptake (Muscle tissue [3]): Not Active
Drug uptake (Lung [4]): Not Active
Drug uptake (Liver [5]): Not Active
Drug uptake (Spleen [6]): Not Active
Drug uptake (Stomach [7]): Not Active
Drug uptake (Intestine [8]): Not Active
Drug uptake (Kidney [9]): Not Active
Drug uptake (Bone [10]): Not Active
SUV [11]: 3.77
Drug uptake (Urinary bladder): Active
remaining at 4 h [12]: > 95%
remaining at 4 h [13]: > 95%
Drug uptake [14]: 4.41 % ID/g
Drug uptake (Blood [15]): Active
Drug uptake (Muscle tissue [16]): Active
Drug uptake (Pancreas [17]): Active
Drug uptake (Heart [18]): Active
Drug uptake (Lung [19]): Active
Drug uptake (Liver [20]): Active
Drug uptake (Spleen [21]): Active
Drug uptake (Stomach [22]): Active
Drug uptake (Intestine [23]): Active
Drug uptake (Kidney [24]): Active
Drug uptake (Bone [25]): Active
Drug uptake [26]: 1.33 % ID/g
SUV [27]: 7.42
SUV [28]: 0.72
Drug uptake (Heart [29]): Not Active
SUV [30]: 0.42
